# Screening data as filed in PubChem.
# Shown are actives, neighbours in structure and some others; about 3% of the full set was active somewhere.
# SENP6 inh: inhibitors of human SENP6 protease | inhibition, % at 10 µM | Recombinant SENP6 catalytic domain, aminoluciferin luminescence | Q9GZR1 | 330,000 compounds, 1.8% hits | AID 2599;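 active = inhibition above about 50% at the single tested dose, limit read from the data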;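 also: plate controls were DMSO wells with enzyme for no effect and DMSO wells lacking enzyme for full effect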
# SENP7 inh: inhibitors of human SENP7 protease | Q9BQF6 | recombinant SENP7, Z-RLRGG-aminoluciferin luminescence, 40 min | inhibition, % at 5 µM | 330,000 compounds, 1.5% hits;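 active = inhibition above about 50% at the single test dose, limit read from the data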;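 also: plate controls were DMSO with enzyme for no effect and no enzyme buffer wells for full effect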
# SENP8 block-1: blocks the human protease SENP8; Q96LD8; purified SENP8, Z-RLRGG-aminoluciferin cleavage, luminescence; inhibition, % at 10 µM; 330,000 compounds, 1.2% hits; AID 2540; in the data active = inhibition above about 50%
# Target sequence (Q96LD8 whole entry, looked up): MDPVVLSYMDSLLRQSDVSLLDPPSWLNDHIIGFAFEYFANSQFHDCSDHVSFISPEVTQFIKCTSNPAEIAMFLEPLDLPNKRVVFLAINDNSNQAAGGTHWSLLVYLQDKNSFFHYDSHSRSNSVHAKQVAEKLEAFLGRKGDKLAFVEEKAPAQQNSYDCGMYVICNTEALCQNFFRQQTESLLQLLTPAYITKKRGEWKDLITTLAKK
# UBC13 inh: blocks human UBC13 polyubiquitin chain formation | P61088 | TR-FRET | inhibition, % at 20 µM | 330,000 compounds, 0.47% hits; in the data active = inhibition above about 45%, passing the limit was not always enough
# Target sequence (P61088 whole entry, looked up): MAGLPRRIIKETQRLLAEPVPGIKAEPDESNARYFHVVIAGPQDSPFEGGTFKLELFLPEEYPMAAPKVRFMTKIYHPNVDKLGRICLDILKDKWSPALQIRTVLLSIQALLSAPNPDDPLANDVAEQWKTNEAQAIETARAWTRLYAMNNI
# SENP8 block-2: SENP8 (human) protease inhibition; inhibition, % at 20 µM; 360,000 compounds, 0.64% hits; AID 602440; Q96LD8; recombinant SENP8, Nedd8 substrate fluorescence; in the data active = inhibition mostly above about 40%, no sharp cut-off; inactive = mostly below about 27%
# Apaf1 inhib: blocks human Apaf-1 apoptosome activity; inhibition, % at 20 µM; O14727; 330,000 compounds, 0.71% hits; reconstituted apoptosome caspase-3 activity, DEVD-Rh110 fluorescence; AID 489030; active = inhibition of at least 40% at 20 µM;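 also: plate controls were DMSO wells for no effect and DEVD-CHO caspase inhibitor wells for full effect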
#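 Material: reconstituted apoptosome with Apaf-1, cytochrome c, caspase-9, procaspase-3, dATP. Technique: Rh110 fluorescence intensity. Buffer or medium: pH 7.5 Hepes buffer with CHAPS, BSA, DTT. Times: 30 min plus 50 min, RT.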
# SENP8 conf: confirmation of human SENP8 protease inhibitors; shares compounds with SENP7 inh; Recombinant SENP8, Z-RLRGG-aminoluciferin luminescence, 60 min; inhibition, % at 12.5 µM; 6,200 compounds, 40% hits; AID 488912;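 active = mean inhibition across replicates above about 50%, limit read from the data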
# SENP6 conf: human SENP6 inhibition, confirmed | shares compounds with SENP7 inh | recombinant SENP6, Z-RLRGG-aminoluciferin luminescence | inhibition, % at 12.5 µM | 6,200 compounds, 58% hits | AID 488915
# SENP7 conf: confirmation of human SENP7 protease inhibitors. shares compounds with SENP7 inh. recombinant SENP7, Z-RLRGG-aminoluciferin luminescence, 40 min. inhibition, % at 12.5 µM. 6,200 compounds, 69% hits
# Casp3 select: selectivity test for SENP inhibitors: human caspase-3 inhibition | shares compounds with SENP7 inh | purified caspase-3, Z-DEVD-aminoluciferin luminescence, 60 min | inhibition, % at 12.5 µM | 6,200 compounds, 60% hits | AID 488918;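 active = mean inhibition above about 50%, limit read from the data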;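 also: plate controls were enzyme with DMSO for no effect and wells without caspase-3 for full effect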
# SENP luc ctr: interferes with luciferase luminescence in SENP counter-screen; 6,200 compounds, 39% hits; Pre-incubated SENP8/Z-RLRGG-aminoluciferin, luciferase luminescence interference; inhibition, % at 12.5 µM; shares compounds with SENP7 inh;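 active = mean inhibition above about 50% when retested at one dose, limit read from the data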;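 also: plate controls were DMSO wells with completed reaction for no effect and substrate without enzyme for full effect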
# Numbers without * were called inactive; nt = not tested or not shown.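 The calls were made as follows, unless noted: active = mean inhibition above about 50% in the one-dose retest (limit read from the data); inactive = the rest.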
SMILES,SENP6 inh,SENP7 inh,SENP8 block-1,UBC13 inh,SENP8 block-2,Apaf1 inhib,SENP8 conf,SENP6 conf,SENP7 conf,Casp3 select,SENP luc ctr
Cc1ccc(S(=O)(=O)N2CCN(c3ccc([N+](=O)[O-])c(Sc4nncn4C)c3)CC2)cc1,0,2,-6,4,28,17,nt,nt,nt,nt,nt
CCN1C(=S)SC(=O)C1=C1C=C(C)N(Cc2ccco2)C(C)=C1,18,-5,-13,-64,36,7,nt,nt,nt,nt,nt
O=C(CSc1nnc(CNC(=O)c2c(F)cccc2F)o1)c1ccc(Cl)cc1,nt,nt,nt,nt,-3,nt,nt,nt,nt,nt,nt
COc1ccc(CNC(=O)c2ccc(Cn3cc(Br)cn3)o2)cc1,-3,-2,4,4,-13,13,nt,nt,nt,nt,nt
N#Cc1ccccc1NC(=O)CN1C(=O)NC(Cc2c[nH]c3ccccc23)C1=O (centres undefined),-1,-2,9,-10,-17,-3,nt,nt,nt,nt,nt
CC(=O)c1sc(NC(=O)CCCc2nc3ccccc3c(=O)[nH]2)nc1-c1ccccc1,-7,-3,-13,-4,3,3,nt,nt,nt,nt,nt
Cc1coc(C)c1C(=O)Nc1ccc2ccccc2c1,66*,49,27,3,-2,8,49,45,79*,52*,60*
COc1cccc2cc(-c3nnc(-c4ccccc4)o3)c(=O)oc12,92*,90*,74*,8,-223,-6,0,2,3,5,10
O=C(CSc1ccccn1)N/N=C/c1cc([N+](=O)[O-])ccc1O,52*,15,6,-42,27*,-4,33,26,65*,58*,36
O=C(NNc1ccccc1)Nc1ccccc1F,-12,5,1,4,38,3,nt,nt,nt,nt,nt
CCn1cc(C(=O)NC(C)C)c(=O)c2cc(F)c(N3CCN(C(=O)c4ccco4)CC3)cc21,11,1,1,9,-394,1,nt,nt,nt,nt,nt
COCCOC(=O)c1c(N)n(CCCN2CCOCC2)c2nc3ccccc3nc12,-7,13,-8,-8,-450,10,nt,nt,nt,nt,nt
O=C(CN1C(=O)NC(Cc2ccccc2)C1=O)Nc1ccccc1OC(F)F (centres undefined),-26,5,2,2,7,6,nt,nt,nt,nt,nt
O=C(Nc1ccc2ccccc2c1)C(=O)C1C(=O)Nc2ccccc21 (centres undefined),92*,78*,84*,-6,nt,-13,73*,74*,89*,77*,8
O=C(O)c1cc(N/N=C/C(Cl)=C/c2ccccc2)ccc1Cl,88*,89*,96*,10,-36,-21,98*,99*,101*,38,97*
CC(=O)Nc1ccc(-c2csc(NCCc3ccccc3)n2)cc1,-8,13,-4,-4,12,1,nt,nt,nt,nt,nt
Oc1ccc(Cl)cc1CNc1cccc2cccnc12,84*,65*,88*,-104,35,91*,-7,18,5,4,6
CC1CCCN(C(=O)c2ccc3ncsc3c2)C1 (centres undefined),-8,-17,-5,-2,-36,6,nt,nt,nt,nt,nt
COc1ccc2cc(-c3ccn[nH]3)ccc2c1,66*,59*,45,10,4,6,32,53*,84*,45,64*
O=C(Nc1ccc2c(c1)OCO2)OCc1ccccc1,-22,60*,38,-3,15,3,52*,51*,82*,53*,34
Cc1c(C(=O)N2CCc3ccccc3C2)sc2nc(-c3ccccc3)cn12,4,-1,8,8,17,8,nt,nt,nt,nt,nt
